Experimental data taken from article PMC7557569 (RSC Medicinal Chemistry, 2020).

Legend:
[1] = target: T1, EphA3 (Homo sapiens, UniProt P29320); details: EphA3, DSF; first generation inhibitors; ref 8d; cited from earlier work
T1 sequence (P29320 21-983): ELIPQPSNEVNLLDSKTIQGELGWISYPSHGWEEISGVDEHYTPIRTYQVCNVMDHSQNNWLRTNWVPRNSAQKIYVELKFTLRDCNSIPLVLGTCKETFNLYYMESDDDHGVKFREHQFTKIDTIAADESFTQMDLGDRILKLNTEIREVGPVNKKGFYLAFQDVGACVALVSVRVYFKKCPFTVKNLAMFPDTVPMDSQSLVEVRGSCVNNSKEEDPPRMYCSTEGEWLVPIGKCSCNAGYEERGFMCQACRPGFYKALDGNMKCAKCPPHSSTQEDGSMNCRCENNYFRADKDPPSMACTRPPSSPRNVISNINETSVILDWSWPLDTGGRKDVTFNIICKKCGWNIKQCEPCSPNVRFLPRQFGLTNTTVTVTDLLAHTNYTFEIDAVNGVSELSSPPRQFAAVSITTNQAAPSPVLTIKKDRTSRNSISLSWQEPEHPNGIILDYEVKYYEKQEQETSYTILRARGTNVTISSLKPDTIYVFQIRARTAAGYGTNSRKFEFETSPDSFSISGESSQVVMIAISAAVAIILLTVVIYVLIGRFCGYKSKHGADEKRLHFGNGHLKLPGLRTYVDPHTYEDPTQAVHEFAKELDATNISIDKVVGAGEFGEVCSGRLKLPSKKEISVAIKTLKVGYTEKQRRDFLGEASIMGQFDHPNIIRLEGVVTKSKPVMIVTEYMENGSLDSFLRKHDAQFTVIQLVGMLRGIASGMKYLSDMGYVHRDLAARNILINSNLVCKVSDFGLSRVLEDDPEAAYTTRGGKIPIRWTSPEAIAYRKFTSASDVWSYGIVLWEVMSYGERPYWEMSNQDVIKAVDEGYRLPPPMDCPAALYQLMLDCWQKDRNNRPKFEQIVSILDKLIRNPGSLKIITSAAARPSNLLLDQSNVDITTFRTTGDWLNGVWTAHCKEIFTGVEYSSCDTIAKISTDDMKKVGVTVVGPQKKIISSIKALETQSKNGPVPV

[2] = tested on: human umbilical vein endothelial cells (HUVEC); details: HUVEC tube formation; previously developed inhibitors; cited from earlier work
[3] = tested on: RI-1 cell line xenograft; experiment: Mouse xenograft model with the ABC DLBCL RI-1 cell line; type: in vivo; details: NOD-Scid mice, RI-1 xenograft; for tolerability / general toxicity and body weight: 100 mg kg^-1 IP
How it was run: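 NOD-Scid mice were inoculated subcutaneously with RI-1 ABC-DLBCL cells (15 × 10^6). They were split into groups of n = 4 given test compound at 100 mg kg−1 IP once every 5 days, or control vehicle. Tumor volume (mm3) and body weight were followed to day 15.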

[4] = tested on: K-562 cell line; experiment: NCI-60 cancer cell line panel, growth inhibition; type: cell-based; details: Homo sapiens, K562

SMILES	Thermal shift (ΔTm) [1] [°C]	inhibition of total branching points [2] [%]	inhibition of total loops [2] [%]	inhibition of tube length [2] [%]	tolerability / general toxicity and body weight [3]	GI50 [4] [nM]	xenograft tumor size versus control group ([3]; 100 mg kg^-1 IP once every 5 days, day 15)
Cc1ccc(O)cc1-n1c(N)c(C(N)=O)c2nc3ccccc3nc21 [Compound 1]	11.2	23	21	9			
NC(=O)c1c(N)n(-c2ccc(NC(=O)Nc3cccc(C(F)(F)F)c3)cc2)c2nc3ccccc3nc12 [Compound 2]		9	13	5			
Cc1ccc(-n2nc(C(C)(C)C)cc2NC(=O)Nc2ccc(-n3c(N)c(C(N)=O)c4nc5ccccc5nc43)cc2)cc1 [Compound 8a]					very toxic already after the first dose	31	
CC(C)(C)c1cc(NC(=O)Nc2ccc(-n3c(N)c(C(N)=O)c4nc5ccccc5nc43)cc2)n(-c2ccc3ncccc3c2)n1 [Compound 8b]					well tolerated with no general toxicity or body-weight loss	< 10	three times smaller
